A selection: hits, their analogues and other compounds. The true share with any hit is near 3.3%.
SIAE primary: human SIAE inhibition, primary screen. SIAE FP-Rh probe binding, fluorescence polarization. AID 1053197. Q9HAT2. 370,000 tested, 0.69% active. inhibition, % at 9.66 µM;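 active = inhibition above a cutoff: mean of compounds within the control limits plus 3 SD of those, cut at about 17% in these data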;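 note: 0% = plate median of compound wells and 100% = probe without SIAE protein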
rCAG binder: binds r(CAG) RNA repeats. inhibition, % at 3 µM. 370,000 tested, 1.3% active. r(CAG) RNA repeat, TO-PRO-1 dye displacement fluorescence;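 active = inhibition above the plate cutoff, the mean of all test compounds on that plate plus 3 SD, cut at about 35% in these data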;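 note: 0% = DMSO alone and 100% = 100 µM mitoxantrone as full dye displacement; higher means more dye released from RNA so lower well fluorescence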
PRMT1 inh: blocks human protein arginine methyltransferase 1; Q99873; recombinant PRMT1, activity-based probe fluorescence polarization; inhibition, % at 2.79 µM; 370,000 tested, 1.3% active; AID 652257;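 active = inhibition above about 21% made by adding two undisclosed values, limit read from the data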
TCR CD3 inh: human TCR-CD3 binding inhibition. AID 651800. inhibition, % at 9.4 µM. 360,000 tested, 0.37% active. TAMRA-labeled TCR probe fluorescence, biochemical; in the data active = inhibition above about 19%;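 note: recombinant mutant TCR 2C K166C tagged with TAMRA read by polarization; 0% = receptor in buffer alone and 100% = receptor with positive control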
mABHD4 FP: ABHD4 (mouse) inhibition, primary FP screen; 370,000 tested, 0.54% active; inhibition, % at 8.92 µM; purified mABHD4, FP-Rh probe fluorescence polarization;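 active = inhibition exceeding the mean over every tested compound plus 3 SD, cut at about 30% in these data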;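 note: 0% = plate median of compound wells and 100% = S159A mutant with DMSO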
Target sequence (Q8VD66 whole entry, looked up): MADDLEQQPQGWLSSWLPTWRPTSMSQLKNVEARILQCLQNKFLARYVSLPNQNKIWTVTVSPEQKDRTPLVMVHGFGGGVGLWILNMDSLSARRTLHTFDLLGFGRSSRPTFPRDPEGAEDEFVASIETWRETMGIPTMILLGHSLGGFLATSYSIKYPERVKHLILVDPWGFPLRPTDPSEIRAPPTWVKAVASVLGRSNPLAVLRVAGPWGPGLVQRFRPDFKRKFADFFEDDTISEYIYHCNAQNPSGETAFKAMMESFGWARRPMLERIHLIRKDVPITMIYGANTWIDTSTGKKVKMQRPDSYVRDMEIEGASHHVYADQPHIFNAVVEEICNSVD
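Test system: mouse ABHD4 enzyme, wild type. Reagent: FP-Rh fluorescent activity-based probe, added after compound pre-incubation. Timing: pre-incubation 45 min, probe exposure 60 min, at 25 °C. Technique: FP readout, ex 525 nm / em 598 nm. Benchmarks: high control S159A mutant with DMSO, low control median of compound wells.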
rCAG binder conf: r(CAG) RNA repeat binding, confirmation. shares compounds with rCAG binder. TO-PRO-1 dye displacement fluorescence. inhibition, % at 3 µM. 4,300 tested, 70% active;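 active = inhibition above a per-plate cutoff, the mean inhibition of sample wells plus 3 SD, cut at about 35% in these data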;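 note: loss of TO-PRO-1 fluorescence as compound displaces dye from 1x1 AA loop RNA; 0% = DMSO only wells and 100% = 100 µM mitoxantrone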
dCAG dye counter: DNA CAG dye complex inhibition counter-screen; inhibition, % at 3 µM; d(CAG) DNA oligo TO-PRO-1 dye displacement, fluorescence; shares compounds with rCAG binder; 4,300 tested, 94% active;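 active = inhibition above its plate's cutoff, the mean test-well inhibition plus 3 SD, cut at about 4.8% in these data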;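 note: 0% = DNA dye mix with DMSO and 100% = 100 µM mitoxantrone; hits displace the dye from DNA and so lower well fluorescence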
PRMT1 inh conf: PRMT1 (human) inhibition, FP confirmation; shares compounds with PRMT1 inh; inhibition, % at 2.79 µM; 3,300 tested, 42% active; AID 687036; recombinant His-PRMT1, activity-based probe fluorescence polarization;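 active = mean inhibition across replicates above the hit cutoff derived for the earlier primary screen, cut at about 22% in these data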
* marks the source's active call; other numbers are inactive results; / = no result shown.

SMILES	SIAE primary	rCAG binder	PRMT1 inh	TCR CD3 inh	mABHD4 FP	rCAG binder conf	dCAG dye counter	PRMT1 inh conf
CCc1c(O)nc(SCC(=O)Nc2nc3ccccc3s2)n(C2CCCCC2)c1=O	-4	40*	45*	2	-7	48*	15*	50*
CCOC(=O)C1=C(C)N=c2s/c(=C\c3ccc(OCC(=O)O)cc3)c(=O)n2C1c1ccccc1 (stereo unspecified)	-17	75*	34*	4	-36	77*	35*	9
CN(C)[C@H]1CCN(c2ccc3c(c2)O[C@H]2CCN(C2)S3(=O)=O)C1	1	5	1	/	-3	/	/	/
O=C(Nc1ccc(S(=O)(=O)Nc2nccs2)cc1)c1ccc(F)cc1	-5	8	3	-5	-15	/	/	/
C/C(C/C(C)=C1/SC(=S)NC1=O)=C1\SC(=S)NC1=O	-28	66*	40*	7	14	50*	16*	24*
C=CSc1sc(Cl)c(N2CCOCC2)c1[N+](=O)[O-]	-4	-2	2	-5	-1	/	/	/
O=C(Nn1c(O)c(C=C2N=c3ccccc3=N2)sc1=S)c1ccccc1Cl	-10	63*	37*	7	-3	33	11*	2
Cc1ccc(NC(=O)CN2C(=O)S/C(=C/c3ccc(-c4cc(C(=O)O)ccc4C)o3)C2=O)cc1C	-23	46*	28*	-3	20	91*	74*	10
Nn1c(SCc2ccc([N+](=O)[O-])cc2)nnc1-c1cc(-c2ccccc2)n[nH]1	-6	10	7	/	-23	/	/	/
COc1ccc(NC(=O)CN2c3cccc4cccc(c34)S2(=O)=O)c(OC)c1	-1	8	0	-2	-2	/	/	/
S=c1[nH]nc(COc2ccccc2)n1Cc1ccccc1	6	2	6	-6	-2	/	/	/
O=C(Nc1ccc(Cl)c(Cl)c1)c1cccc2c1-c1ccccc1C2=O	-2	10	1	/	-3	/	/	/
CCN(CC)c1ccc(NC(=O)CSc2nnc(-c3ccc(Cl)cc3)n2Cc2ccco2)cc1	0	6	-1	/	17	/	/	/
C=CCN=C1NC(c2ccc(Cl)cc2)C(C(=O)OC)=C(C)N1Cc1cccc(C(F)(F)F)c1 (stereo unspecified)	0	7	-1	3	20	/	/	/
CCNC(=S)NNC(=O)CSc1nnc(-c2ccccc2)n1-c1ccc(Cl)cc1	10	12	-2	/	3	/	/	/
COc1ccc(C(=O)Nc2nc3ccccc3[nH]2)cc1OC	-2	1	1	3	4	/	/	/
CC(C)Oc1cccc(-c2n[nH]c(=S)n2N=Cc2cccc([N+](=O)[O-])c2)c1	8	51*	34*	/	-2	57*	17*	25*
O=C(COC(=O)c1c(F)cccc1F)NCc1ccc2c(c1)OCO2	-1	2	-5	5	-5	/	/	/
CCc1ccc(/C=C2/SC(=S)N(CCCC(=O)Nc3ccccc3C(=O)O)C2=O)cc1	-5	5	-2	3	2	/	/	/
N=C1/C(=C\c2ccc(SCc3ccco3)o2)C(=O)N=C2SC=NN12	-60	41*	51*	-13	-119	32	8.4*	12
CCN(CC)c1ccc(C=Nn2c(-c3ccc(F)cc3)n[nH]c2=S)c(O)c1	5	64*	37*	/	21	52*	16*	35*
C[C@H](O)[C@@H]1CN2CCc3ccc(N4CCOCC4)cc3[C@@H]2C[C@@H]1N(C)C(=O)c1ccco1	0	4	7	/	2	/	/	/
CC(C)(C)NC(=O)C(c1ccc(C#N)cc1)n1c(=O)c(-c2ccco2)nc2ccccc21 (stereo unspecified)	0	37*	31*	-12	4	24	13*	36*
COc1ccc(NC(=O)c2ccccc2NC(=O)c2ccccc2)cc1	4	3	1	1	0	/	/	/
COc1ccc(S(=O)(=O)N(C(C)=O)c2ccc3oc(=O)sc3c2)cc1	-13	44*	94*	9	-4	10	6.0*	64*
SMILES	SIAE primary	rCAG binder	PRMT1 inh	TCR CD3 inh	mABHD4 FP	rCAG binder conf	dCAG dye counter	PRMT1 inh conf
Cc1nc(N2CCN(c3ccccn3)CC2)c2c(C)c(C(=O)Nc3c(F)cc(F)cc3Br)sc2n1	-7	8	-2	-1	-11	/	/	/
Cc1ccsc1/C=C/C1=Cc2c(sc(NC(=O)CSc3n[nH]c(N)n3)c2C#N)C(C)(C)C1	-14	55*	41*	-4	-6	53*	26*	4
O=C(c1ccccc1NS(=O)(=O)c1ccc(F)cc1)N1CCCCC1	-1	2	-2	4	10	/	/	/
CCn1c(SCC(=O)Nc2ccc3c(c2)c2ccccc2n3CC)nnc1-c1ccco1	9	35*	43*	1	16	31	13*	26*
CCn1c(SCC(=O)NCCc2ccccc2)nc2sc3c(c2c1=O)CCN(C)C3	2	2	5	-1	1	/	/	/
COc1ccc(/C=C2\SC(=O)N(CC(=O)NCCC(C)C)C2=O)cc1OC	-7	-1	0	1	1	/	/	/
S=c1[nH]nc(-c2cc(-c3ccccc3)n[nH]2)n1/N=C/c1ccc(Br)s1	-20	71*	28*	-1	-3	79*	46*	13
CC(C)(C)c1ccc(C(=O)CC(Sc2ccc(Cl)cc2)C(=O)O)cc1 (stereo unspecified)	1	41*	73*	5	0	52*	18*	85*
Cc1ccc(Cn2c(=O)c3c(nc4n3CCN4Cc3ccco3)n(C)c2=O)cc1	4	-6	-3	2	-2	/	/	/
COc1ccc(C(=O)/C=C(\Nc2ccc(Br)c(C)c2)c2ccc(OC)cc2OC)c(OC)c1	-4	8	-1	/	2	/	/	/
CCOC(=O)C1=C(C)N=c2sc(=Cc3ccc(OCC(=O)O)cc3)c(=O)n2C1c1ccc(SC)cc1 (stereo unspecified)	-54	82*	30*	6	-55	71*	37*	2
O=C(CCCSc1ccc(Cl)cc1)Nc1cc(S(=O)(=O)N2CCOCC2)ccc1O	-8	40*	49*	-3	10	49*	16*	22*
Cc1cc(-c2nnc(SCC(=O)Nc3nc(-c4ccc(Cl)cc4)cs3)o2)no1	-12	46*	42*	-9	-4	15	5.8*	5
Cc1ccccc1N/N=C/c1sc(=O)n(Cc2cccc(C(=O)O)c2)c1Cl	-15	69*	75*	3	11	78*	40*	5

Screens deposited in PubChem BioAssay by The Scripps Research Institute Molecular Screening Center.
